Experiments:
[1] = target: T1, Ribonucleoside-diphosphate reductase subunit alpha (Mycobacterium tuberculosis, UniProt P9WH75); test: Displacement of Dansyl-Gly-Ser-Gly-Glu-Asp-Asp-Asp-Trp-Asp-Phe from C-terminal R1 subunit of Mycobacterium tuberculosis ribonucleotide reductase by fluorescence polarization assay
T1 sequence (P9WH75 whole entry): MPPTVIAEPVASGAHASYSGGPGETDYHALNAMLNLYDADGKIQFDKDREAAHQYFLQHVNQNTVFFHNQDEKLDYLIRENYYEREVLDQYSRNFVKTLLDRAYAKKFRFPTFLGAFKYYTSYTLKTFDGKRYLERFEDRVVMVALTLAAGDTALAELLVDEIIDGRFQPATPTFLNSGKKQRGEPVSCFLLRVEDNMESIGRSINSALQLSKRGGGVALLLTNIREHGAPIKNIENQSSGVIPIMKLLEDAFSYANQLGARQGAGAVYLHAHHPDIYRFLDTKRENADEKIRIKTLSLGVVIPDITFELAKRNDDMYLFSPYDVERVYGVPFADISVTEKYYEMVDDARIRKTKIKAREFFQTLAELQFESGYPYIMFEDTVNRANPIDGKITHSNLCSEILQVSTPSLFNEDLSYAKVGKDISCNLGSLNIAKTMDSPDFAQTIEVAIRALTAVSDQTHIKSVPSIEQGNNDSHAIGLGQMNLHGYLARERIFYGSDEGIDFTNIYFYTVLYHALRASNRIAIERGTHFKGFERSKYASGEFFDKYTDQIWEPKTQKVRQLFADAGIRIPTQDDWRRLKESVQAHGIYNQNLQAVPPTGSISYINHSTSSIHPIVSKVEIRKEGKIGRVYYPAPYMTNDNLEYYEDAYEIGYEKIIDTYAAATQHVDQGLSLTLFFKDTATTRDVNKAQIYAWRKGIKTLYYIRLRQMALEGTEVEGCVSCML
Summary of the method: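 Competitive fluorescence polarization: compounds compete with a fluorescent probe carrying the R2 C-terminal sequence for binding to M. tuberculosis R1, and dissociation constants (KD2) are derived. Compound stocks are 5–25 mM in 100% DMSO.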

[2] = Inhibition of Mycobacterium tuberculosis ribonucleotide reductase by [3H]CDP assay
Summary of the method: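 CDP reduction is read as cpm. IC50 is the concentration giving a 50% cpm reduction, averaged from three separate experiments with standard deviation.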

CC(=O)N[C@@H](CCC(=O)O)C(=O)N[C@@H](CC(=O)O)C(=O)N[C@@H](CC(=O)O)C(=O)Nc1cccc2c1N[C@@H](Cc1c[nH]c3ccccc13)C(=O)N(CC(=O)N[C@@H](Cc1ccccc1)C(=O)O)C2
Kd [1]: 81 µM

CC(=O)N[C@@H](CCC(=O)O)C(=O)N[C@@H](CC(=O)O)C(=O)N[C@@H](CC(=O)O)C(=O)N[C@@H](CC(=O)O)C(=O)Nc1cccc2c1N[C@@H](Cc1c[nH]c3ccccc13)C(=O)N(CC(=O)N[C@@H](Cc1ccccc1)C(=O)O)C2
Kd [1]: 27 µM | IC50 [2]: 64 µM

CC(=O)N[C@@H](CC(=O)O)C(=O)Nc1cccc2c1N[C@@H](Cc1c[nH]c3ccccc13)C(=O)N(CC(=O)N[C@@H](Cc1ccccc1)C(=O)O)C2
Kd [1]: > 150 µM

O=C(O)C[C@H](NC(=O)OCC1c2ccccc2-c2ccccc21)C(=O)Nc1cccc2c1N[C@@H](Cc1c[nH]c3ccccc13)C(=O)N(CC(=O)N[C@@H](Cc1ccccc1)C(=O)O)C2
Kd [1]: 1.6 µM

O=C(O)CN1Cc2cccc(NC(=O)OCC3c4ccccc4-c4ccccc43)c2N[C@@H](Cc2c[nH]c3ccccc23)C1=O
Kd [1]: 8.1 µM | IC50 [2]: 24 µM

O=C(Nc1cccc2c1N[C@@H](Cc1c[nH]c3ccccc13)C(=O)N(CCO)C2)OCC1c2ccccc2-c2ccccc21
Kd [1]: 26 µM | IC50 [2]: 171 µM

Ac-EDDDWDF-OH
Kd [1]: 8.3 µM | IC50 [2]: 20 µM
